Measured values: ChEMBL document CHEMBL3232778, “One-pot synthesis and radical scavenging activity of novel polyhydroxylated 3-arylcoumarins” (Eur J Med Chem, 2014)
Calls of active or inactive are those of the source. No cut-off for these calls is given here.

Key:
[1] = system: Radical scavenging activity; assay: Antioxidant activity assessed as DPPH radical scavenging activity up to 100 uM by spectrophotometry; format: functional
[2] = system: Radical scavenging activity; assay: Antioxidant activity assessed as DPPH radical scavenging activity by spectrophotometry; format: functional
Summary of the method: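 DPPH• in methanol, prepared daily and kept from light; 0.5 mL test solution in methanol (4-25 µM) added to 0.5 mL of 100 µM DPPH•. Absorbance read at 518 nm at intervals until equilibrium, with a methanol blank; triplicates, five analyte concentrations. %DPPH• remaining = Af/A0×100; concentration plotted against % remaining to get the 50% scavenging value.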

Row | Structure (SMILES) | Activity [1] | EC50 [2] [µM]
1 | O=C(O)c1ccccc1-c1cc2c(O)cccc2oc1=O | inactive | 
2 | O=C(O)c1cc(O)c(O)cc1-c1cc2ccccc2oc1=O |  | 5.14
3 | O=C(O)c1ccccc1-c1cc2cccc(O)c2oc1=O | inactive | 
4 | O=C(O)c1ccccc1-c1cc2ccc(O)cc2oc1=O | inactive | 
5 | O=C(O)/C=C/c1ccc(O)c(O)c1 [CAFFEIC ACID] |  | 9.48
6 | O=C(O)c1cc(O)c(O)cc1-c1cc2ccc(O)cc2oc1=O |  | 6.02
7 | O=C(O)c1ccccc1-c1cc2ccc(O)c(O)c2oc1=O |  | 3.59
8 | O=C(O)c1cc(O)c(O)cc1-c1cc2cc(O)ccc2oc1=O |  | 3.17
9 | O=C(O)c1ccccc1-c1cc2ccccc2oc1=O | inactive | 
10 | O=C(O)c1cc(O)c(O)cc1-c1cc2cccc(O)c2oc1=O |  | 4.09
11 | O=C(O)c1cc(O)c(O)cc1-c1cc2cc(Br)ccc2oc1=O |  | 4.02
12 | O=C(O)c1ccccc1-c1cc2cc(Br)ccc2oc1=O | inactive | 
13 | O=C(O)c1cc(O)c(O)cc1-c1cc2c(O)cccc2oc1=O |  | 6.86
14 | O=C(O)c1cc(O)c(O)cc1-c1cc2cc(O)c(O)cc2oc1=O |  | 5.3
15 | O=C(O)c1ccc(O)c(O)c1 [PROTOCATECHUIC ACID] |  | 8.83
16 | O=C(O)c1ccccc1-c1cc2cc(O)c(O)cc2oc1=O |  | 5.32
17 | O=C(O)c1cc(O)c(O)c(O)c1 [GALLIC ACID] |  | 5.34
18 | O=C(O)c1ccccc1-c1cc2cc(O)ccc2oc1=O | inactive | 
19 | Cc1c(C)c2c(c(C)c1O)CCC(C)(C(=O)O)O2 (stereo not given) [TROLOX] |  | 9.34
20 | O=C(O)c1cc(O)c(O)cc1-c1cc2ccc(O)c(O)c2oc1=O |  | 3.39
